A value given as a limit tells only on which side of the number the result lay.

Experiment [1] can be described thus: Selectivity index, ratio of CC50 to EC50. The experiment is classed as functional. In outline:
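Ratio of CC50 (mock-infected MT-4 viability, MTT) to EC50 (protection of MT-4 cells from HIV-1 cytopathicity, MTT).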

The test system of experiment [2] is MT4. The experiment is described as follows: 50% cytotoxic concentration against mock-infected MT-4 cells using MTT method. The experiment is classed as functional. The note with it: Homo sapiens. The gist of the method:
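Viability of mock-infected MT-4 cells run in parallel with the antiviral assay; viable cells counted by MTT; CC50 = dose (µM) reducing viability by 50%.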
For orientation: Formazan colour is commonly taken as a measure of viable cells.

The test system of experiment [3] is MT4. The experiment is described as follows: Effective concentration against HIV-1 induced cytopathicity in MT-4 cells using MTT method. It is filed as functional, cell-based. The note with it: Homo sapiens. The gist of the method: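 MT-4 cells acutely infected with HIV-1; inhibition of virus-induced cytopathicity; viable cells determined by MTT; EC50 = dose (µM) giving 50% protection from cytopathicity.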
(In general: Cytopathic effects are the visible damage that an infection or toxin causes in cultured cells.)

One may read the CC50 as the concentration at which the toxic effect on the cells reaches its halfway point. A lower CC50 goes with greater toxicity to the cells. As a reminder, the EC50 is the concentration needed to bring the measured effect to its halfway point. The low end stands for greater potency, the high end for weaker potency. Regarding `CCOC(=O)c1cc(C)cn1S(=O)(=O)c1cc(Cl)ccc1N`, the Selectivity in experiment [1] is > 2220. Also, in the experiment on MT4 [2], the CC50 was > 200 µM. The EC50 with MT4 [3] is 0.09 µM.
For the compound `CC(C)OC(=O)c1cc(CNc2ccccc2)cn1S(=O)(=O)c1cc(Cl)ccc1N`, the Selectivity in experiment [1] was determined as 200. The same compound registered a CC50 in the experiment on MT4 [2] of 40 µM. This compound also gave an EC50 with MT4 [3] of 0.2 µM.
On to `CCOC(=O)c1cc(CNc2ccccc2)cn1S(=O)(=O)c1cc(Cl)ccc1N`, for which the Selectivity in experiment [1] was > 55.5. The CC50 in the experiment with MT4 [2] was > 200 µM. The response with MT4 [3] was half-maximal at 3.1 µM (EC50).
On the same counts, the results for `CCOC(=O)c1cc(COC)cn1S(=O)(=O)c1cc(Cl)ccc1N` are > 500, > 200 µM and 0.4 µM.
The matching figures for `CCOC(=O)c1cc(CO)cn1S(=O)(=O)c1cc(Cl)ccc1N`: 5330, 240 µM and 0.045 µM.
The matching figures for `CCOC(=O)c1cc(C(C)O)cn1S(=O)(=O)c1cc(Cl)ccc1N` (stereo unspecified): 460, 115 µM and 0.25 µM.
`CCOC(=O)c1cccn1S(=O)(=O)c1c(N)cccc1Cl`: the Selectivity in experiment [1] is 2.5. In the experiment on MT4 [2], this compound registered a CC50 of 180 µM. Further, the midpoint of the response in the experiment on MT4 [3], the EC50, lay at 72 µM.
For the compound `CCOC(=O)c1cc(COc2ccccc2)cn1S(=O)(=O)c1cc(Cl)ccc1N`, the Selectivity in experiment [1] was > 49. For the same compound, the CC50 with MT4 [2] was > 200 µM. The compound also displayed an EC50 with MT4 [3] of 4.1 µM.
On the same counts, the results for `CC(C)OC(=O)c1cc(CO)cn1S(=O)(=O)c1cc(Cl)ccc1N` are 1160, 116 µM and 0.1 µM.
Turning to `CCOC(=O)c1cccn1S(=O)(=O)c1cc(Cl)ccc1-n1cccc1`, the CC50 in the experiment on MT4 [2] came to 110 µM. In the experiment with MT4 [3], the EC50 was > 110 µM.
For `CCOC(=O)c1cccn1S(=O)(=O)c1cc(Cl)ccc1N`, the Selectivity in experiment [1] is > 1430. Moreover, in the experiment with MT4 [2], the CC50 was > 200 µM.
For `C=Cc1cc(C(=O)OCC)n(S(=O)(=O)c2cc(Cl)ccc2N)c1`, the Selectivity in experiment [1] is 274. Further, in the experiment on MT4 [2], the CC50 came to 47 µM. This compound came in with an EC50 with MT4 [3] of 0.17 µM.
Take `Cc1ccnc2c1NC(=O)c1cccnc1N2C1CC1` [NEVIRAPINE]: the 50% cytotoxic concentration (CC50) in the experiment with MT4 [2] was > 200 µM. In the experiment with MT4 [3], this compound came in with an EC50 of 0.35 µM.

The values above are taken from ChEMBL document CHEMBL1133020, “Structure-based design, synthesis, and biological evaluation of novel pyrrolyl aryl sulfones: HIV-1 non-nucleoside reverse transcriptase inhibitors active at nanomolar concentrations” (J Med Chem, 2000).
